Experimental data as given in ChEMBL document CHEMBL1255289, “In vitro antifungal activities of isavuconazole (BAL4815), voriconazole, and fluconazole against 1,007 isolates of zygomycete, Candida, Aspergillus, Fusarium, and Scedosporium species” (2008).
≈ marks a conversion by molar mass, not a printed value.

Columns and labels:
Scedosporium apiospermum [1] = assay: Antifungal activity against Scedosporium apiospermum isolates assessed as lowest compound concentration that produced slight growth or approximately 25% of that of growth control after 24 hrs by CLSI M38-A procedure based assay; type: functional
Lomentospora prolificans [2] = assay: Antifungal activity against Scedosporium prolificans isolates assessed as lowest compound concentration that produced complete inhibition of microbial growth after 24 hrs by CLSI M38-A procedure based assay; type: functional
Lomentospora prolificans [3] = assay: Antifungal activity against Scedosporium prolificans isolates assessed as lowest compound concentration that produced slight growth or approximately 25% of that of growth control after 24 hrs by CLSI M38-A procedure based assay; type: functional
Nakaseomyces glabratus [4] = assay: Antifungal activity against Candida glabrata isolates after 48 hrs by CLSI M27-A2 procedure based assay; type: functional
How it was run: (§1)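 Candida isolates tested by CLSI M27-A2 broth microdilution at final 0.015–16 µg/ml, or 0.125–128 µg/ml for the comparator azole. Incubation was at 35°C with a visual read at 48 h. MIC-2 was the lowest concentration giving a prominent turbidity drop, about 50% growth inhibition.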

Candida tropicalis [5] = assay: Antifungal activity against Candida tropicalis isolates after 48 hrs by CLSI M27-A2 procedure based assay; type: functional; how it was run: as §1
Candida [6] = assay: Antifungal activity against Candida sp. isolates after 48 hrs by CLSI M27-A2 procedure based assay; type: functional
How it was run: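 Candida isolates were stored at –70°C as yeast suspensions and subcultured on potato dextrose or Sabouraud agar before use. Broth microdilution used DMSO drug stocks, with final well concentrations of 0.015–16 or 0.125–128 µg/ml depending on the azole. Plates were incubated at 35°C and read macroscopically at 48 h. MIC-2 was the lowest concentration giving a prominent turbidity decrease (~50% growth inhibition).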

Pichia kudriavzevii [7] = assay: Antifungal activity against Candida krusei isolates after 48 hrs by CLSI M27-A2 procedure based assay; type: functional; how it was run: as §1
Aspergillus fumigatus = assay: Antifungal activity against Aspergillus fumigatus isolates by Etest; type: functional
How it was run: (§2)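 Etest on RPMI agar with 2% glucose, swab-inoculated with the microdilution spore or yeast suspension taken before its 50-fold dilution. Plates were incubated at 35°C and read at 48 h. The MIC was the ellipse–scale intercept, raised to the next twofold dilution step.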

Aspergillus flavus = assay: Antifungal activity against Aspergillus flavus isolates by Etest; type: functional; how it was run: as §2
Aspergillus niger = assay: Antifungal activity against Aspergillus niger isolates by Etest; type: functional; how it was run: as §2
Aspergillus terreus = assay: Antifungal activity against Aspergillus terreus isolates by Etest; type: functional; how it was run: as §2
Aspergillus sp. = assay: Antifungal activity against Aspergillus sp. isolates by Etest; type: functional; how it was run: as §2
Mucor = assay: Antifungal activity against Mucor isolates by Etest; type: functional
How it was run: (§3)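 Etest. The spore inoculum used for microdilution, taken before the 50-fold dilution, was swabbed onto RPMI agar with 2% glucose, strips applied, and plates held at 35°C and read at 24 h. The MIC was where the inhibition ellipse met the strip scale, rounded up to the next twofold dilution.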

Rhizopus = assay: Antifungal activity against Rhizopus isolates by Etest; type: functional; how it was run: as §3
Absidia = assay: Antifungal activity against Absidia isolates by Etest; type: functional; how it was run: as §3
Cunninghamella = assay: Antifungal activity against Cunninghamella isolates by Etest; type: functional; how it was run: as §3
Syncephalastrum = assay: Antifungal activity against Syncephalastrum isolates by Etest; type: functional; how it was run: as §3
Scedosporium apiospermum [8] = assay: Antifungal activity against Scedosporium apiospermum isolates by Etest; type: functional; how it was run: as §2
Lomentospora prolificans [9] = assay: Antifungal activity against Scedosporium prolificans isolates by Etest; type: functional; how it was run: as §2
Candida albicans = assay: Antifungal activity against Candida albicans isolates by Etest; type: functional; how it was run: as §2
Candida parapsilosis = assay: Antifungal activity against Candida parapsilosis isolates by Etest; type: functional; details: Lodderomyces parapsilosis; how it was run: as §2
Nakaseomyces glabratus [10] = assay: Antifungal activity against Candida glabrata isolates by Etest; type: functional; how it was run: as §2
Candida tropicalis [11] = assay: Antifungal activity against Candida tropicalis isolates by Etest; type: functional; how it was run: as §2
Candida [12] = assay: Antifungal activity against Candida sp. isolates by Etest; type: functional; how it was run: as §2
Pichia kudriavzevii [13] = assay: Antifungal activity against Candida krusei isolates by Etest; type: functional; how it was run: as §2
Fusarium [14] = assay: Antifungal activity against Fusarium sp. isolates by Etest; type: functional; how it was run: as §2
Fusarium [15] = assay: Antifungal activity against Fusarium sp. isolates assessed as lowest compound concentration that produced complete inhibition of microbial growth after 24 hrs by CLSI M38-A procedure based assay; type: functional
Fusarium [16] = assay: Antifungal activity against Fusarium sp. isolates assessed as lowest compound concentration that produced slight growth or approximately 25% of that of growth control after 24 hrs by CLSI M38-A procedure based assay; type: functional
Fusarium [17] = assay: Antifungal activity against Fusarium sp. isolates assessed as lowest compound concentration that produced complete inhibition of microbial growth by CLSI M38-A procedure based assay

## C[C@@H](c1nc(-c2ccc(C#N)cc2)cs1)[C@](O)(Cn1cncn1)c1cc(F)ccc1F [ISAVUCONAZOLE]
Scedosporium apiospermum [1]
  MIC90: 2 mg/L (≈ 4.57 µM)
Lomentospora prolificans [2]
  MFC50: >16 mg/L
  MFC90: >16 mg/L
Lomentospora prolificans [2]; Lomentospora prolificans, 24 h
  MFC: > 16 mg/L
  MIC: > 16 mg/L
Lomentospora prolificans [3]
  MIC: 4 mg/L (≈ 9.14 µM)
Nakaseomyces glabratus [4]
  MFC50: 16 mg/L (≈ 36.6 µM)
  MFC90: >16 mg/L
Nakaseomyces glabratus [4]; Nakaseomyces glabratus, 48 h
  MFC: 0.03 mg/L (≈ 0.0686 µM)
  MIC50: 0.25 mg/L (≈ 0.571 µM)
  MIC90: 1 mg/L (≈ 2.29 µM)
Candida tropicalis [5]
  MFC50: >16 mg/L
  MFC90: >16 mg/L
Candida tropicalis [5]; Candida tropicalis, 48 h
  MFC: 2 mg/L (≈ 4.57 µM)
  MIC: < 0.015 mg/L
  MIC50: < 0.015 mg/L
  MIC90: 0.06 mg/L (≈ 0.137 µM)
Candida [6]
  MFC: 0.003 mg/L (≈ 0.00686 µM)
  MIC: > 0.015 mg/L
Pichia kudriavzevii [7]
  MFC: 0.5 mg/L (≈ 1.14 µM)
  MIC: 0.125 mg/L (≈ 0.286 µM)
Aspergillus fumigatus
  MIC: 0.047 mg/L (≈ 0.107 µM)
  MIC50: 0.25 mg/L (≈ 0.571 µM)
  MIC90: 0.5 mg/L (≈ 1.14 µM)
Aspergillus flavus
  MIC: 0.016 mg/L (≈ 0.0366 µM)
  MIC50: 0.38 mg/L (≈ 0.869 µM)
  MIC90: 0.5 mg/L (≈ 1.14 µM)
Aspergillus niger
  MIC: 0.094 mg/L (≈ 0.215 µM)
  MIC50: 0.5 mg/L (≈ 1.14 µM)
  MIC90: 0.75 mg/L (≈ 1.71 µM)
Aspergillus terreus
  MIC50: 0.38 mg/L (≈ 0.869 µM)
  MIC90: 0.5 mg/L (≈ 1.14 µM)
Aspergillus sp.
  MIC: 0.02 mg/L (≈ 0.0457 µM)
Mucor
  MIC: 0.19 mg/L (≈ 0.434 µM)
  MIC50: 2 mg/L (≈ 4.57 µM)
  MIC90: > 32 mg/L
Rhizopus
  MIC50: 1 mg/L (≈ 2.29 µM)
  MIC90: > 32 mg/L
Absidia
  MIC: 0.25 mg/L (≈ 0.571 µM)
Cunninghamella
  MIC: 0.38 mg/L (≈ 0.869 µM)
Syncephalastrum
  MIC: 0.25 mg/L (≈ 0.571 µM)
Scedosporium apiospermum [8]
  MIC: > 32 mg/L
Lomentospora prolificans [9]
  MIC50: > 32 mg/L
  MIC90: > 32 mg/L
Candida albicans
  MIC50: 0.004 mg/L (≈ 0.00914 µM)
  MIC90: 0.015 mg/L (≈ 0.0343 µM)
Candida parapsilosis
  MIC50: 0.004 mg/L (≈ 0.00914 µM)
  MIC90: 0.023 mg/L (≈ 0.0526 µM)
Nakaseomyces glabratus [10]
  MIC50: 0.094 mg/L (≈ 0.215 µM)
  MIC90: 0.38 mg/L (≈ 0.869 µM)
Candida tropicalis [11]
  MIC: 0.003 mg/L (≈ 0.00686 µM)
  MIC50: 0.015 mg/L (≈ 0.0343 µM)
  MIC90: 0.125 mg/L (≈ 0.286 µM)
Candida [12]
  MIC: 0.004 mg/L (≈ 0.00914 µM)
Pichia kudriavzevii [13]
  MIC: 0.012 mg/L (≈ 0.0274 µM)
Fusarium [14]
  MIC: 0.38 mg/L (≈ 0.869 µM)
  MIC50: > 32 mg/L
  MIC90: > 32 mg/L
Fusarium [15]
  MFC50: >16 mg/L
Fusarium [15]; Fusarium, 24 h
  MFC: 4 mg/L (≈ 9.14 µM)
  MIC50: 16 mg/L (≈ 36.6 µM)
  MIC90: > 16 mg/L
Fusarium [16]
  MIC50: 16 mg/L (≈ 36.6 µM)
  MIC90: > 16 mg/L
Fusarium [17]
  MFC90: >16 mg/L
